Tests used:
[1] = molecular target: T1, Delta-type opioid receptor (Homo sapiens, UniProt P41143); assay: Displacement of [3H]diprenorphine human delta opioid receptor expressed in CHO cell membranes after 1 hr by micro beta2 scintillation counting method
Mu-type opioid receptor [2] = molecular target: T2, Mu-type opioid receptor (Homo sapiens, UniProt P35372); assay: Agonist activity at human MOR expressed in CHO cell membranes after 1 hr by [35S]GTPgammaS binding assay; type: functional
Summary of the method: (§1)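 Membranes (15 μg protein) from CHO cells stably expressing human DOR, MOR or KOR, grown in DMEM/F12 with 10% heat-inactivated FBS and G418 selection. Concentration curves of agonist incubated with 0.1 nM 35S-GTPγS for 1 h at 30 °C, then filtered and scintillation counted. EC50 and Emax from 3-parameter fit, Hill slope fixed at 1. Mean ± SEM, N = 3.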

Homo sapiens = species: Homo sapiens; assay: Selectivity index, ratio of Ki for displacement of [3H]diprenorphine human mu opioid receptor expressed in CHO cell membranes to Ki for displacement of [3H]diprenorphine human delta opioid receptor expressed in CHO cell membranes
[3] = molecular target: T1, Delta-type opioid receptor; assay: Agonist activity at human DOR expressed in CHO cell membranes after 1 hr by [35S]GTPgammaS binding assay; type: functional
Summary of the method: as §1, with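 “counted. […]” for “counted.”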

[4] = molecular target: T1, Delta-type opioid receptor; assay: Agonist activity at human DOR expressed in CHO cell membranes after 1 hr by [35S]GTPgammaS binding assay relative to SNC80; type: functional
Summary of the method: as §1, with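 “counted. […]” for “counted.”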

[5] = molecular target: T3, Kappa-type opioid receptor (Homo sapiens, UniProt P41145); assay: Agonist activity at human KOR expressed in CHO cell membranes after 1 hr by [35S]GTPgammaS binding assay; type: functional
Summary of the method: as §1, with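 “counted. […]” for “counted.”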

[6] = molecular target: T3, Kappa-type opioid receptor; assay: Displacement of [3H]diprenorphine human kappa opioid receptor expressed in CHO cell membranes after 1 hr by micro beta2 scintillation counting method
Summary of the method: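 Membranes (20–25 μg protein) from CHO cells expressing human DOR or KOR were incubated 1 h at rt with concentration curves of compound and fixed 3H-diprenorphine (1.2–4.6 nM). Incubations ended by rapid GF/B filtration, then scintillation counted. […] Ki from one-site competition fit using the radioligand KD measured in each cell line. Mean ± SEM, N = 3.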

Mu-type opioid receptor [7] = molecular target: T2, Mu-type opioid receptor; assay: Displacement of [3H]diprenorphine human MOR expressed in CHO cell membranes after 1 hr by micro beta2 scintillation counting method; type: cell-based
Mu-type opioid receptor [8] = molecular target: T2, Mu-type opioid receptor; assay: Agonist activity at human MOR expressed in CHO cell membranes after 1 hr by [35S]GTPgammaS binding assay relative to DAMGO; type: functional
Summary of the method: as §1, with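 “counted. […]” for “counted.”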

[9] = molecular target: T3, Kappa-type opioid receptor; assay: Agonist activity at human KOR expressed in CHO cell membranes after 1 hr by [35S]GTPgammaS binding assay relative to U50,488; type: functional
Summary of the method: as §1, with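 “counted. […]” for “counted.”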

T2 sequence (P35372 whole entry): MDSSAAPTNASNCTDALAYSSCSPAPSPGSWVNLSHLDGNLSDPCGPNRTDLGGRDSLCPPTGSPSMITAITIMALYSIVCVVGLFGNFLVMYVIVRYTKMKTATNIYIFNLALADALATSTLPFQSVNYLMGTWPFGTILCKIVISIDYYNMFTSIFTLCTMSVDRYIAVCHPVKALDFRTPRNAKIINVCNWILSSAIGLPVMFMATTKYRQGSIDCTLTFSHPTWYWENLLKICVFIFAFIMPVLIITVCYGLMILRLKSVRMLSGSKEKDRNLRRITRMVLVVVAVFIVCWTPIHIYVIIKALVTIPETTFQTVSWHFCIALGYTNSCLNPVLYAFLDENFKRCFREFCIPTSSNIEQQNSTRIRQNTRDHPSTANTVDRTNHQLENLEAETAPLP
T1 sequence (P41143 whole entry): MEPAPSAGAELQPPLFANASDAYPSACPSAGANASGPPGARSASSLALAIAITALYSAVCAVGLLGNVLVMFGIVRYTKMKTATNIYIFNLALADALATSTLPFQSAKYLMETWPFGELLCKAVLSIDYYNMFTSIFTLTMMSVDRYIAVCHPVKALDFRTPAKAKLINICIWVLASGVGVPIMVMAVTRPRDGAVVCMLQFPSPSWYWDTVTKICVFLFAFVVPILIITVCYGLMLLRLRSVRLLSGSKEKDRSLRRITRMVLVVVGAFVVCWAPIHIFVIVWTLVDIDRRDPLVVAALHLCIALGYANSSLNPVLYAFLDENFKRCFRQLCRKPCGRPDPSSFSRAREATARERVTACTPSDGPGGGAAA
T3 sequence (P41145 whole entry): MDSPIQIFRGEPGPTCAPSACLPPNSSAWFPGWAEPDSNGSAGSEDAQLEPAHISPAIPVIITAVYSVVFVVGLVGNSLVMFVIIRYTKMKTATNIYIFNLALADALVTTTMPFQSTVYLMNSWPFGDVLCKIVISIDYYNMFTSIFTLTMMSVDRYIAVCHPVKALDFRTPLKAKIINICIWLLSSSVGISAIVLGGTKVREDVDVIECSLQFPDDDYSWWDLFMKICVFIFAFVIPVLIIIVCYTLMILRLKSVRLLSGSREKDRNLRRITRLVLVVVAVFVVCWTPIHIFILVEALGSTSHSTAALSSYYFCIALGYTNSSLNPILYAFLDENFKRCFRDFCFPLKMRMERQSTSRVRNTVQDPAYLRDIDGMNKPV

| Structure (SMILES) | Ki [1] [nM] | EC50 (Mu-type opioid receptor [2]) [nM] | Ratio Ki (Homo sapiens) | EC50 [3] [nM] | Emax [4] [%] | EC50 [5] [nM] | Ki [6] [nM] | Ki (Mu-type opioid receptor [7]) [nM] | Emax (Mu-type opioid receptor [8]) [%] | Emax [9] [%] |
| --- | --- | --- | --- | --- | --- | --- | --- | --- | --- | --- |
| Cc1cc(=O)oc2cc(NC(=O)CCN3C(=O)C4=C(SC[C@@H](NC(=O)[C@@H](N)Cc5ccc(O)cc5)C(=O)NCC(=O)N[C@@H](Cc5ccccc5)C(=O)NNC(=O)[C@H](Cc5ccccc5)NC(=O)CNC(=O)[C@H](NC(=O)[C@@H](N)Cc5ccc(O)cc5)CS4)C3=O)ccc12 | 98 | 270 | 5 to 8 | 250 | 62 | 1000 | > 3330 | 510 | 120 | 60 |
| CN(C)c1cccc2c(S(=O)(=O)NCCN3C(=O)C4=C(SC[C@@H](NC(=O)[C@@H](N)Cc5ccc(O)cc5)C(=O)NCC(=O)N[C@@H](Cc5ccccc5)C(=O)NNC(=O)[C@H](Cc5ccccc5)NC(=O)CNC(=O)[C@H](NC(=O)[C@@H](N)Cc5ccc(O)cc5)CS4)C3=O)cccc12 | 15 | 21 | 5 to 8 | 40 | 47 | 460 | > 3330 | 91 | 79 | 46 |
| Cc1cc(=O)oc2ccc(N3C(=O)C4=C(SC[C@@H](NC(=O)[C@@H](N)Cc5ccc(O)cc5)C(=O)NCC(=O)N[C@@H](Cc5ccccc5)C(=O)NNC(=O)[C@H](Cc5ccccc5)NC(=O)CNC(=O)[C@H](NC(=O)[C@@H](N)Cc5ccc(O)cc5)CS4)C3=O)cc12 | 120 | 290 | 5 to 8 | 190 | 55 | 4100 | > 3330 | 790 | 80 | 50 |
